This is an account of results in ChEMBL document CHEMBL4152258, “Identification of chalcone-based antileishmanial agents targeting trypanothione reductase” (Eur J Med Chem, 2018).

One data set has as its system Leishmania infantum. Description: Antileishmanial activity against promastigote stage of Leishmania infantum MHOM/TN/80/IPT1 assessed as parasite growth inhibition after 72 hrs by Alamar blue assay. It is filed as functional, organism-based. The following applies: MHOM/TN/80/IPT1, 72 h. Put shortly: (§1)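 Late log/stationary promastigotes were seeded at 10^6/mL in HOMEM with 20% FBS and exposed to compounds at 40–1.6 µM for 72 h at 26 °C, from 8 mM DMSO stocks. AlamarBlue was then added for 24 h at 26 °C, and absorbance was read at 550 and 630 nm. Runs were in duplicate. IC50/72h is the mean of two independent determinations.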

The nature of data set [1]: Safety index, ratio of test compound CC50 to amphotericin B CC50 for African green monkey Vero cells. The following applies: chlorocebus sabaeus. The class given is ADME, cell-based.
Data set [2] in a line: Selectivity index, ratio of CC50 for African green monkey Vero cells to IC50 for Leishmania donovani MHOM/NP/02/BPK282/0c14. It is filed as toxicity. The following applies: read-out: Ratio CC50/IC50. The method in brief: (§2)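 Selectivity index calculated as CC50/72h in Vero (16) or THP-1 (17) cells divided by IC50/72h against L. donovani promastigotes.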
Another data set deals with Leishmania tropica. Description: Antileishmanial activity against promastigote stage of Leishmania tropica MHOM/SU/74/K27 assessed as parasite growth inhibition after 72 hrs by Alamar blue assay. It is filed as functional, organism-based. The following applies: MHOM/SU/74/K27, 72 h. Put shortly: as §1
Data set [3] can be described thus: Ratio of IC50 for amastigote stage of Leishmania donovani MHOM/NP/02/BPK282/0c14 to Ki for Leishmania spp. trypanothione reductase.
Data set [4] concerns Leishmania donovani. Description: Antileishmanial activity against amastigote stage of Leishmania donovani MHOM/NP/02/BPK282/0c14 infected in human THP1 cells assessed as parasite growth inhibition after 72 hrs by Giemsa staining-based assay. It is filed as functional, organism-based. As to conditions: MHOM/NP/02/BPK282/0c14, THP-1, 72 h. Put shortly: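 THP-1 cells at 10^5 cells/mL differentiated with 0.1 µM PMA for 48 h at 37 °C, 5% CO2, then infected with stationary-phase promastigotes. After 24 h, compounds were added at 40–1.5 µM for 72 h. Wells were Giemsa-stained, and the infectivity index (% infected macrophages × mean amastigotes per macrophage) was counted on ≥100 cells in duplicate cultures. IC50/72h determined.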

A short description of data set [5]: Cytotoxicity against human THP1 cells after 72 hrs by Alamar blue assay. The following applies: THP-1 cells. It is filed as cell-based. Put shortly:
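THP-1 cells were seeded at 10^5 cells/mL in RPMI-1640 with 10% FBS and adhered with 0.1 µM PMA, then exposed to compounds for 72 h at 37 °C, 5% CO2. AlamarBlue was added for 24 h at 37 °C, with absorbance read at 550 and 630 nm. Duplicates. CC50/72h determined.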
Background: The colour change of resazurin is a common sign of viable cells or microbes.

A short description of data set [6]: Cytotoxicity against African green monkey Vero cells after 72 hrs by Alamar blue assay. The following applies: chlorocebus sabaeus. It is filed as cell-based. Put shortly:
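Vero cells were seeded at 10^5/mL in MEM with 10% FBS and exposed to compounds up to 600 µM for 72 h at 37 °C, 5% CO2. AlamarBlue was added for 24 h at 37 °C, with absorbance read at 550 and 630 nm. Duplicates. CC50/72h determined.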

A short description of data set [7]: Binding affinity to Leishmania spp. trypanothione reductase by surface plasmon resonance analysis. Further details: species or system Leishmania sp. The method in brief:
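Recombinant L. infantum TR was amine-coupled to ~2000 RU on a carboxyl sensor chip. Analytes in HBS pH 7.4 + 1% DMSO were given as FastStep serial doubling injections from 1.56 to 100 µM, followed by dissociation after 100 s. A protein-free surface served as control. Sensorgrams are averages of three experiments. KD came from Scatchard plots and a global 1:1 binding fit.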
For orientation: Surface plasmon resonance follows binding to a sensor surface in real time, without labels.

Data set [8] is described as follows: Competitive inhibition of Leishmania spp. trypanothione reductase in presence of 75 to 400 uM TS2 by Dixon plot analysis. Also on record: species or system Leishmania sp. The method in brief: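 Recombinant L. infantum TR at 40 nM was equilibrated for 2 min at 25 °C with TS2 (75–400 µM) and inhibitor (30 nM–1 µM). The reaction was started with 40 µM NADPH, and NADPH oxidation was followed as A340 decrease (ε 6,222 M−1 cm−1). A Dixon plot was built by linear regression of reciprocal fitted rates against inhibitor concentration.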

Data set [9] is described as follows: Selectivity index, ratio of CC50 for human THP1 cells to IC50 for Leishmania donovani MHOM/NP/02/BPK282/0c14. It is filed as toxicity. As to conditions: THP-1 cells, read-out: Ratio CC50/IC50. Put shortly: as §2
Data set [10] can be described thus: Safety index, ratio of test compound CC50 to amphotericin B CC50 for human THP1 cells. It is filed as ADME, cell-based. As to conditions: THP-1 cells.
Another data set has as its system Leishmania sp. Description: Potency index, ratio of Sb3+ Ki to test compound Ki for Leishmania spp. trypanothione reductase.
For a further data set, the system named is Leishmania major. As to the kind of experiment: Antileishmanial activity against promastigote stage of Leishmania major MHOM/SU/73/5-ASKH assessed as parasite growth inhibition after 72 hrs by Alamar blue assay. It is filed as functional, organism-based. The method in brief: as §1
A short description of data set [11]: Ratio of IC50 for promastigote stage of Leishmania donovani MHOM/NP/02/BPK282/0c14 to Ki for Leishmania spp. trypanothione reductase.
Data set [12] deals with Leishmania donovani. Description: Antileishmanial activity against promastigote stage of Leishmania donovani MHOM/NP/02/BPK282/0c14 assessed as parasite growth inhibition after 72 hrs by Alamar blue assay. The class given is functional, organism-based. The following applies: MHOM/NP/02/BPK282/0c14, 72 h. The method in brief: as §1

`COc1cc(OCC=C(C)C)ccc1C(=O)/C=C/c1ccc([N+](=O)[O-])cc1`: the IC50 in the data set on Leishmania infantum came to 1.6 µM; in the data set on Leishmania tropica, 5.2 µM; in the data set with Leishmania donovani [4] it was 14 µM; with Leishmania major, 3.3 µM; with Leishmania donovani [12] it was 3 µM. In addition, the selectivity ratio came out at 3 in [1], 200 in data set [2], 200 in data set [9] and 3 in data set [10]. The Ratio in data set [3] was 30; in data set [11], 6. Moreover, the CC50 at 72 h in data set [5] and in data set [6] was 600 µM in each case. Also, the Kd in data set [7] is 0.6 µM. Further, the Ki in data set [8] is 0.45 µM. The Ratio Ki with Leishmania sp. came to 3.

The term IC50 denotes the concentration that gives 50% inhibition. By CC50 is commonly meant the concentration giving 50% cytotoxicity. For orientation: Kd means the free concentration of one partner at which half of the binding sites on the other are occupied at equilibrium, for simple one-to-one binding. As a reminder, the Ki is the dissociation constant of the complex between target and ligand, obtained from inhibition or displacement.
